The subject of one test is THP-1. Briefly: Inhibition of pyroptosis in LPS-primed human THP1 assessed as reduction in nigericin-induced pyroptotic-pore formation by propidium iodide uptake assay. Type of test: functional, cell-based. The method in brief:
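THP-1 cells induced to pyroptosis. Cell death read by LDH release and pore formation by PI uptake. Means ± SE, ≥3 experimental replicates.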

Test [1] has as its target T1, Gasdermin-D (Mus musculus) (UniProt Q9D8T2).
T1 sequence (whole entry): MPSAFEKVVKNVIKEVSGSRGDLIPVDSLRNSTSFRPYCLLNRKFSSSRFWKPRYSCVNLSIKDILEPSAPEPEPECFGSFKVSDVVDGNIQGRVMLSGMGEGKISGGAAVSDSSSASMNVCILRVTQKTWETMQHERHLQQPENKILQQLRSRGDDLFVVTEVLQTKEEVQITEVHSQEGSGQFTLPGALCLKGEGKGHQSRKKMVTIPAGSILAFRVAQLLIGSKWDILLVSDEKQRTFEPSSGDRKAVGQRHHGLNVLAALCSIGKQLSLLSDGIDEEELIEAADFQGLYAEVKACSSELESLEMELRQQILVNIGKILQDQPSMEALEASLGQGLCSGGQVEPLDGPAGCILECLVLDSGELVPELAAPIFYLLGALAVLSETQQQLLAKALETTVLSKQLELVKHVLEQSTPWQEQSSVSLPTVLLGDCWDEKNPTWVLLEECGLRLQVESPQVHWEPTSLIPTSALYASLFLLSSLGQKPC
Briefly: Inhibition of GSDMD cytosol-plasma membrane translocation in LPS-primed immortalized mouse […] cells at 5 uM followed by subsequent nigericin stimulation by immunofluorescence assay. Type of test: cell-based. To be noted: J774.A1. In short, it runs like this: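 Macrophages were LPS-primed, then stimulated with nigericin, in immortalized and primary cells. Anti-GSDMD immunofluorescence, with line-intensity histograms of cytosol versus plasma-membrane localization. Mean ± SEM, n ≥ 3 independent experiments.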

The subject of test [2] is J774.A1. The test is described as follows: Inhibition of caspase-1 recruitment to inflammasome in LPS-primed immortalized mouse […] cells assessed as nigericin-induced colocalization of caspase-1 and ASC at 5 uM by immunostaining based confocal microscopy. The format is functional, cell-based. In short, it runs like this: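 Caspase-1 and ASC colocalization: Pearson's correlation coefficient calculated in 20 to 25 randomly selected cells.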

Test [3] concerns the target NACHT, LRR and PYD domains-containing protein 3 (Mus musculus) (UniProt Q8R4B8). The test is described as follows: Activation of NLRP3 in LPS-primed C57BL/6 mouse primary BMDM transfected with eGFP-tagged ASC assessed as nigericin-induced ASC oligomerization by measuring speck formation at 5 uM by confocal microscopy. In short, it runs like this:
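Primary macrophages transfected with an ASC-GFP plasmid, then given LPS and nigericin to induce ASC specks. Imaged by confocal microscopy.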

For test [4], the target named is Nlrp3/Pycard (Mus musculus) (UniProt Q8R4B8+Q9EPB4). Briefly: Inhibition of NLRP3-ASC interaction in LPS-primed immortalized mouse […] cells at 5 uM by co-immunoprecipitation assay. Type of test: cell-based. The following applies: J774.A1. In short, it runs like this:
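Coimmunoprecipitation of endogenous ASC and NLRP3 in immortalized macrophages.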

Test [5] deals with J774.A1. Briefly: Inhibition of pyroptosis in LPS-primed immortalized mouse […] cells assessed as reduction in flagellin-induced […] secretion by ELISA. The format is functional, cell-based. The method in brief:
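J774A.1 cells stimulated with flagellin or poly(dA:dT). IL-1β release measured by ELISA. Mean ± SEM, n ≥ 3 independent experiments.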

The next test addresses T2, Caspase-4 (Mus musculus) (UniProt P70343).
T2 sequence (whole entry): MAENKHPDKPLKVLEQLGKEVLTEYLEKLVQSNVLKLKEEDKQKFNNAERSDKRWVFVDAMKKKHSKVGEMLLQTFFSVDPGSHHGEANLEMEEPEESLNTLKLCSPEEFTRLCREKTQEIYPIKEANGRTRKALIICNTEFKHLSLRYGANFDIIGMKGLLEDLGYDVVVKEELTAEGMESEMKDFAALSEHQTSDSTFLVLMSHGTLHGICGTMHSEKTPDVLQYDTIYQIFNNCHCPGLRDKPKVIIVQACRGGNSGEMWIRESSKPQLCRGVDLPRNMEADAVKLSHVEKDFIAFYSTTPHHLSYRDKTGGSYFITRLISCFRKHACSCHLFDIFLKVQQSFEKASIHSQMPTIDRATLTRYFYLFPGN
The test is described as follows: Inhibition of pyroptosis-inducing caspase-11 in LPS-primed immortalized mouse […] cells assessed as cell death at 5 uM by LDH assay. Type of test: cell-based. The following applies: J774.A1. The method in brief: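 Cell death induced by cytoplasmic LPS in J774A.1 cells, measured by LDH release. Mean ± SEM, n ≥ 3.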

Another test deals with T3, Caspase-1 (Homo sapiens) (UniProt P29466).
T3 sequence (whole entry): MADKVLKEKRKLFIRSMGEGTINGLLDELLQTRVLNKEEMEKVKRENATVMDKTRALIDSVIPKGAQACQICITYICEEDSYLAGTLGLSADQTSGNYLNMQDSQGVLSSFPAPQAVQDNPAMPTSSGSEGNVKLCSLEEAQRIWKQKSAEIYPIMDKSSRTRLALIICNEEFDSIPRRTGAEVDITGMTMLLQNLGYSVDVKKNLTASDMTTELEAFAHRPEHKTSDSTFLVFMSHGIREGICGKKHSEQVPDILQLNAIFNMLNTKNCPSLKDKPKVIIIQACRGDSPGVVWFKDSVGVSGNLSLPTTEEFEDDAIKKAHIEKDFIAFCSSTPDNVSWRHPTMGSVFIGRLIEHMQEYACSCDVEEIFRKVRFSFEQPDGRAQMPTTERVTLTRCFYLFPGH
The test is described as follows: Inhibition of pronase-mediated caspase-1 degradation in HEK293 cell lysate at 5 uM measured after 30 mins by DARTS based Western blot analysis. The format is cell-free. In short, it runs like this:
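DARTS assay: cell lysates pretreated with compound, then digested with different Pronase concentrations. Caspase-1 stability read by immunoblot against a histone H3 control.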
On the technique in general: A western blot detects proteins with antibodies after separation by electrophoresis.

A further test concerns Mus musculus. Briefly: Antiinflammatory activity against LPS-induced sepsis C57BL/6J mouse model assessed as reduction in alveolar congestion at 20 mg/kg, iv administered as single dose for 1 hr prior to LPS challenge and measured after 48 hrs by hematoxylin-eosin staining based inverted microscopy analysis. Type of test: functional, organism-based.
Another test is filed under the species Danio rerio. Briefly: Antiinflammatory immunity against LPS-induced sepsis in […]:eGFP zebrafish larva assessed as decrease in macrophage infiltration in intestine at 5 uM measured at 7 dpf by confocal microscopic analysis. Type of test: functional, organism-based. The method in brief:
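Zebrafish sepsis model using Tg(mpeg1:eGFP) larvae with GFP-labelled macrophages, treated at 5 μM. Intestine imaged by confocal microscopy at 7 days post fertilization, and macrophages counted in the imaged region.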

Calls of active or inactive are those of the source. No cut-off for these calls is given here.

NACHT, LRR and PYD domains-containing protein 3 (Mus musculus), sequence (Q8R4B8 whole entry, the tested form may be a part): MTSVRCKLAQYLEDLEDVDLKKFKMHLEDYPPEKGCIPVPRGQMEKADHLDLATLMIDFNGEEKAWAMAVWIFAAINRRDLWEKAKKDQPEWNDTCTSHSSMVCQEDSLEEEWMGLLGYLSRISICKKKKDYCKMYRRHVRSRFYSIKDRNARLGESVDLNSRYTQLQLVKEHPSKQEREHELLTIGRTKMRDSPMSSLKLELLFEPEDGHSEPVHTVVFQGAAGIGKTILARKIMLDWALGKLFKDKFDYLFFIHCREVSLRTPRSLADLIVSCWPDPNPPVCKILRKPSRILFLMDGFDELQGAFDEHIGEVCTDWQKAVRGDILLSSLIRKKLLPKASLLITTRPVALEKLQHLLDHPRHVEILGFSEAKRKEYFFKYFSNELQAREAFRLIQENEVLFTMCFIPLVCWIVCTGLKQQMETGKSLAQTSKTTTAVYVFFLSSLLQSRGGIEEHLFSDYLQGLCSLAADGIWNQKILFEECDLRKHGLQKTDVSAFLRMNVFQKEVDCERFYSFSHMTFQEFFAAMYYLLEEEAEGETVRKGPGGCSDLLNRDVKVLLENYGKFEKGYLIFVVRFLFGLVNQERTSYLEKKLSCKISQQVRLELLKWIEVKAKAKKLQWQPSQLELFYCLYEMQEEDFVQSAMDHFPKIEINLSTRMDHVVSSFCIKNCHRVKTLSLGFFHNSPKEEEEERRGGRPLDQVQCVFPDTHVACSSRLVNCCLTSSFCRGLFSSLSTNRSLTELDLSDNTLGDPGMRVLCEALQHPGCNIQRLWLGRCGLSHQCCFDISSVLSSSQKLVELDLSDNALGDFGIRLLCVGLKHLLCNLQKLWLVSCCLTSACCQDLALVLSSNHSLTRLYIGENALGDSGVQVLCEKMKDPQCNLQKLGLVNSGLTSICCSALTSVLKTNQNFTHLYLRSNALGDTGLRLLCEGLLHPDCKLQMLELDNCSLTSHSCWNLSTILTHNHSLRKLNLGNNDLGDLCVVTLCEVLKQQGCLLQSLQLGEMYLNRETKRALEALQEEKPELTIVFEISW
Nlrp3/Pycard (Mus musculus), sequence (Q8R4B8 whole entry, looked up): as the sequence (Q8R4B8 whole entry, the tested form may be a part) above
Nlrp3/Pycard (Mus musculus), sequence (Q9EPB4 whole entry, looked up): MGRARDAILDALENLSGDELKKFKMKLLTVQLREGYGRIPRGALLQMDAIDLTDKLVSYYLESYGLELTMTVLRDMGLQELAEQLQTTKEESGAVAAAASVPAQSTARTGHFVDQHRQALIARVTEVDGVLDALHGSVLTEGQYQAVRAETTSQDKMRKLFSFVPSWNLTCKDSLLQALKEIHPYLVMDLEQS

For the compound `CCOC(CN1C(=O)C(NC(=O)Nc2ccc(C)cc2)(C(F)(F)C(=O)Nc2ccc(C)cc2)c2ccccc21)OCC` (stereo not given), the inhibition result (in the test on THP-1; in [1]; with J774.A1 [2]; with J774.A1 [5]; at Caspase-4 (Mus musculus); at Caspase-1 (Homo sapiens)) was “Active” in each case. Also, in [3], the result was inactive. Moreover, the inhibition entry in [4] is “inactive”. Besides, the result in the test on Mus musculus and in the test listed under Danio rerio was Active.

These data come from ChEMBL document CHEMBL4619791, “3-Difluoroalkyl Quaternary Oxindoles Inhibit Macrophage Pyroptosis by Blocking Inflammasome Recruitment of Caspase-1” (ACS Med Chem Lett, 2020).
